From ChEMBL document CHEMBL4387710, “Fragment-Based Discovery of an Apolipoprotein E4 (apoE4) Stabilizer” (J Med Chem, 2019) come the findings set out here.

Series [1] in a line: Binding affinity to N-terminal thrombin-recognition site-fused His6-tagged human apolipoprotein E4 N-terminal domain without leader sequence (1 to 164 residues) expressed in Escherichia coli BL21-(DE3)-T1R cells by 13C-HSQC NMR spectroscopy.
A short description of series [2]: Binding affinity to full-length human recombinant C-terminal FLAG/His-tagged apolipoprotein E4 expressed in HEK293-6E cells by surface plasmon resonance assay.
The nature of series [3]: Binding affinity to full-length human recombinant C-terminal FLAG/His-tagged apolipoprotein E3 expressed in HEK293-6E cells by surface plasmon resonance assay.
Series [4] can be described thus: Binding affinity to N-terminal thrombin-recognition site-fused His6-tagged human apolipoprotein E4 N-terminal domain without leader sequence (1 to 164 residues) expressed in Escherichia coli BL21-(DE3)-T1R cells by surface plasmon resonance analysis.
For series [5], the species on record is Homo sapiens. Description: Binding affinity to full-length human recombinant C-terminal FLAG/His-tagged apolipoprotein E4 expressed in HEK293-6E cells assessed as breakdown of DMPG liposomes at 500 uM after 30 mins by dynamic light scattering analysis. It is filed as cell-based. The method, boiled down:
(§1)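 DMPG liposome breakdown assay: large DMPG liposomes incubated with apoE protein (N-terminal domain, or full-length wild-type from mammalian cells). Breakdown into smaller discoidal complexes is read as a fall in light-scattering intensity. Liposomes alone serve as control. Compound is tested as a dose series covering 15.6 to 500 μM.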

The species entered for series [6] is Homo sapiens. Description: Binding affinity to human recombinant full-length N-terminal thrombin-recognition site-fused His6-tagged apolipoprotein E3 (1 to 299 residue) F257A/W246R/V269A/L279Q/V287E mutant expressed in Escherichia coli BL21-(DE3)-T1R cells assessed as change in melting temperature at 5 mM incubated for 15 mins by SYPRO orange dye-based thermal shift assay. The method, boiled down:
(§2)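 Thermal shift assay: compound added at 5 mM to full-length mutant apoE protein (apoE4 or apoE3). Stabilization is reported as the shift in melting temperature, in degrees.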

Series [7] is filed under the species Homo sapiens. Nature of the series: Binding affinity to N-terminal thrombin-recognition site-fused His6-tagged human apolipoprotein E4 N-terminal domain without leader sequence (1 to 164 residues) expressed in Escherichia coli BL21-(DE3)-T1R cells assessed as breakdown of DMPG liposomes at 500 uM after 30 mins by dynamic light scattering analysis. In a few lines: as §1

The species entered for series [8] is Homo sapiens. Nature of the series: Binding affinity to human recombinant full-length N-terminal thrombin-recognition site-fused His6-tagged apolipoprotein E4 (1 to 299 residue) F257A/W246R/V269A/L279Q/V287E mutant expressed in Escherichia coli BL21-(DE3)-T1R cells assessed as change in melting temperature at 5 mM incubated for 15 mins by SYPRO orange dye-based thermal shift assay. The method, boiled down:
as §2

Series [9] is described as follows: Solubility of the compound in PBS by NMR method. Format: physicochemical.
Series [10] deals with Astrocyte. Nature of the series: Cytotoxicity against human induced pluripotent stem cell-derived astrocytes harboring apolipoprotein E4/4 assessed as effect on cell viability at 12.5 uM to 100 uM preincubated for 1 hr followed by TNFalpha/IL-1beta/IFNgamma stimulation and measured after 24 hrs by CellTiter-Glo luminescent cell viability assay. Format: cell-based.
In series [11] the test system is Astrocyte. Nature of the series: Antineuroinflammatory activity in human induced pluripotent stem cell-derived astrocytes harboring apolipoprotein E4/4 assessed reduction in TNFalpha/IL-1beta/IFNgamma-stimulated IL-6 secretion preincubated for 1 hr followed by TNFalpha/IL-1beta/IFNgamma stimulation and measured after 24 hrs. It is filed as functional, cell-based.

Series [12] relates to Astrocyte. Nature of the series: Antineuroinflammatory activity in human induced pluripotent stem cell-derived astrocytes harboring apolipoprotein E4/4 assessed reduction in TNFalpha/IL-1beta/IFNgamma-stimulated IL-8 secretion preincubated for 1 hr followed by TNFalpha/IL-1beta/IFNgamma stimulation and measured after 24 hrs. It is filed as functional, cell-based.
The species named for series [13] is Homo sapiens. Nature of the series: Binding affinity to human recombinant full-length N-terminal thrombin-recognition site-fused His6-tagged apolipoprotein E4 (1 to 299 residue) F257A/W246R/V269A/L279Q/V287E mutant expressed in Escherichia coli BL21-(DE3)-T1R cells assessed as change in melting temperature at 1 mM incubated for 15 mins by SYPRO orange dye-based thermal shift assay.

SMILES strings stand for the structures. pKd: −log10 of the molar value. Calls of active or inactive are those of the source. No cut-off for these calls is given here. Where only a bound is given, the exact number is not on record here.

In series [1], `N=C(N)C1(c2cc(Cl)cc(-c3ccc(CO)c(Cl)c3)c2)CCC1` had a negative-log Kd (pKd) of 5.10.
Consider `N=C(N)C1(c2cccc(Cl)c2)CCC1`, for which the pKd is 3.63 in series [2], 3.05 in series [3], 3.69 in [4] and 3.05 in [1]. For the same compound, the result in [5] and in [7] was Active. The thermal shift (ΔTm) in series [6] turned out to be 0.5 °C; in series [8] it was 4 °C. Moreover, in series [9], the solubility is no less than 500 µM.
Consider `CC(C)(O)c1ccc(-c2cc(Cl)cc(C3(C(=N)N)CCC3)c2)cc1`, for which, in series [1], the pKd was 4.52.
Compound `N=C(N)C1(c2cc(Cl)cc(-c3ccccc3)c2)CCC1` gave a pKd in [1] of 3.64.
Compound `N=C(N)C1(c2cc(Cl)cc(-c3ccc(CN)cc3)c2)CCC1` gave a negative logarithm of the Kd (pKd) in series [1] greater than 5.30.
For the compound `CN(C)CCNC(=O)c1ccc(-c2cc(Cl)cc(C3(C(=N)N)CCC3)c2)cc1`, the Activity entry is “Non-Toxic” in series [10], “Dose-dependent effect” in series [11] and “Dose-dependent effect” in series [12]. The negative-log Kd (pKd) in [1] was greater than 5.30. Also, the ΔTm in series [13] is 4 °C.
On to `CCNS(=O)(=O)c1ccc(-c2cc(Cl)cc(C3(C(=N)N)CCC3)c2)cc1`, for which the pKd in series [1] is 4.70.
In turn, `CC(=O)NCc1ccc(-c2cc(Cl)cc(C3(C(=N)N)CCC3)c2)cc1` had a negative-log Kd (pKd) in [1] of 4.70.
